Laboratory results taken from ChEMBL document CHEMBL4007404, “Identification of High-Potency Human TLR8 and Dual TLR7/TLR8 Agonists in Pyrimidine-2,4-diamines” (J Med Chem, 2017).
Activity calls are given as the source filed them. The calls are words filed in the database; no cut-off is given here.

How the values were obtained:
Format in all cases: cell-based
[1] = molecular target: Toll-like receptor 3 (Homo sapiens) (UniProt O15455); experiment: Activity at human TLR3 expressed in HEK293 cells co-expressing secreted alkaline phosphatase assessed as induction of NF-kappaB/AP-1 promoter activity by measuring increase in secreted alkaline phosphatase level by spectrophotometric method
In short: (§1)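 HEK293 cells stably co-transfected with the relevant human TLR (2, 3, 4, 5, 7, 8 or 9) plus an NF-κB/AP-1-driven secreted alkaline phosphatase reporter, kept in selection medium. Cells at ~10⁵ cells/ml were exposed to graded concentrations of stimuli in 384-well format, liquid-handler assisted. Supernatant sAP was read at 620 nm with an alkaline phosphatase-specific chromogen.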

Toll-like receptor 8 = molecular target: T1, Toll-like receptor 8 (Homo sapiens, UniProt Q9NR97); experiment: Agonist activity at human TLR8 expressed in HEK293 cells co-expressing secreted alkaline phosphatase assessed as induction of NF-kappaB/AP-1 promoter activity by measuring increase in secreted alkaline phosphatase level by spectrophotometric method; in short: as §1
T1 sequence (Q9NR97 whole entry): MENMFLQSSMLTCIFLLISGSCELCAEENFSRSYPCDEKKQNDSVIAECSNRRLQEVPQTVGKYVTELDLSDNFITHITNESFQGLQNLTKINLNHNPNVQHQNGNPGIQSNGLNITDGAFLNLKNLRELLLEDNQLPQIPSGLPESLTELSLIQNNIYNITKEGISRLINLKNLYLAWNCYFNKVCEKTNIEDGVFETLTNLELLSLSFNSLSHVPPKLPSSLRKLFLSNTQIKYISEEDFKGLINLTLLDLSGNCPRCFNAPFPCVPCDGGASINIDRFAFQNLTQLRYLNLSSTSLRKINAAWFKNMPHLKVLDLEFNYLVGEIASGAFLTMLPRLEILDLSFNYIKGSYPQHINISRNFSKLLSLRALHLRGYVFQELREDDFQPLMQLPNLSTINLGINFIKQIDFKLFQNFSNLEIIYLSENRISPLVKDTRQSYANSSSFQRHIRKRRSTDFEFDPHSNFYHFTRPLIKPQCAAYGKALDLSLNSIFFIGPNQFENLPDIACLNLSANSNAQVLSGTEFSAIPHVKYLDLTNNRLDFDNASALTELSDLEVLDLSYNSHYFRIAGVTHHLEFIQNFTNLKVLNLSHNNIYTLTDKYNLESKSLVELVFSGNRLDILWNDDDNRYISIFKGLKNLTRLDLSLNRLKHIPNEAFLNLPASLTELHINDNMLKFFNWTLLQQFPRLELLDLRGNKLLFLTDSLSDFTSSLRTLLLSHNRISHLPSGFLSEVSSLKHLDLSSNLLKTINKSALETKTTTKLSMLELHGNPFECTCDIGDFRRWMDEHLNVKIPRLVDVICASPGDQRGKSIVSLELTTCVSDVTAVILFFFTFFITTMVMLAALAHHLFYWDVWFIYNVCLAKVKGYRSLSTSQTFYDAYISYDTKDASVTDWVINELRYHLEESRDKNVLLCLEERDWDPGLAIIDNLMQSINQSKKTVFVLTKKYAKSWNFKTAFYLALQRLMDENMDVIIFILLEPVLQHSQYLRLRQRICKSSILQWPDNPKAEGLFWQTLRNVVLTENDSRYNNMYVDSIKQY

[2] = molecular target: Toll-like receptor 4 (Homo sapiens) (UniProt O00206); experiment: Activity at human TLR4 expressed in HEK293 cells co-expressing secreted alkaline phosphatase assessed as induction of NF-kappaB/AP-1 promoter activity by measuring increase in secreted alkaline phosphatase level by spectrophotometric method; in short: as §1
[3] = molecular target: Toll-like receptor 5 (Homo sapiens) (UniProt O60602); experiment: Activity at human TLR5 expressed in HEK293 cells co-expressing secreted alkaline phosphatase assessed as induction of NF-kappaB/AP-1 promoter activity by measuring increase in secreted alkaline phosphatase level by spectrophotometric method; in short: as §1
[4] = molecular target: Toll-like receptor 2 (Homo sapiens) (UniProt O60603); experiment: Activity at human TLR2 expressed in HEK293 cells co-expressing secreted alkaline phosphatase assessed as induction of NF-kappaB/AP-1 promoter activity by measuring increase in secreted alkaline phosphatase level by spectrophotometric method; in short: as §1
[5] = molecular target: T2, Toll-like receptor 9 (Homo sapiens) (UniProt Q9NR96); experiment: Activity at human TLR9 expressed in HEK293 cells co-expressing secreted alkaline phosphatase assessed as induction of NF-kappaB/AP-1 promoter activity by measuring increase in secreted alkaline phosphatase level by spectrophotometric method; in short: as §1
T2 sequence (whole entry): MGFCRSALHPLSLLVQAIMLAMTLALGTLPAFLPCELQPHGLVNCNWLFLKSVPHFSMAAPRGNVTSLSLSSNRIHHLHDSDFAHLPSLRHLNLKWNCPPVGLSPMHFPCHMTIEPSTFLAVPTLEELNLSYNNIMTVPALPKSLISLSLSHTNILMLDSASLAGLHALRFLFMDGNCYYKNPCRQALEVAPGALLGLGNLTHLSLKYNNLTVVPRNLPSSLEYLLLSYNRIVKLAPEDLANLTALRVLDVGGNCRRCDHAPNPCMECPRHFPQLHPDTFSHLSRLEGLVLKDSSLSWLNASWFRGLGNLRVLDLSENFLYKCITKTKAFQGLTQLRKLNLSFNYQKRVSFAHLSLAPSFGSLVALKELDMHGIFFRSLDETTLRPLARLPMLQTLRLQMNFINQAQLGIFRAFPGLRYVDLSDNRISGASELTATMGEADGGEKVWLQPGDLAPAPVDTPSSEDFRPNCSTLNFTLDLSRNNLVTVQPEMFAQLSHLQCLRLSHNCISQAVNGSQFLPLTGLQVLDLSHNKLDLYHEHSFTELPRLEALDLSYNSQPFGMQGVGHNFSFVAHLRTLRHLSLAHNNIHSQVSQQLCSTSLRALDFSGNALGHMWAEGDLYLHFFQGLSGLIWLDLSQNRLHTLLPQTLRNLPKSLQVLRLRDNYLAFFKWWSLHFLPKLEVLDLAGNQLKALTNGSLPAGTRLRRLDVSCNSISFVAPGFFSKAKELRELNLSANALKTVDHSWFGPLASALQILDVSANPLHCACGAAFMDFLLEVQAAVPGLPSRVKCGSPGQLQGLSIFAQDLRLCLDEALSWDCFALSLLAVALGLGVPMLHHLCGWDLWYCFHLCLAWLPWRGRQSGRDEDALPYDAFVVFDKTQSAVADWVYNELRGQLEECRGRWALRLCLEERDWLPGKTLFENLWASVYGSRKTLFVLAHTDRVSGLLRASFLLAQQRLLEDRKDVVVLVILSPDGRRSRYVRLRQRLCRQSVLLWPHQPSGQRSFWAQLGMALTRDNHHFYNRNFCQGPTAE

Sequence of Toll-like receptor 3 (Homo sapiens) (O15455 whole entry): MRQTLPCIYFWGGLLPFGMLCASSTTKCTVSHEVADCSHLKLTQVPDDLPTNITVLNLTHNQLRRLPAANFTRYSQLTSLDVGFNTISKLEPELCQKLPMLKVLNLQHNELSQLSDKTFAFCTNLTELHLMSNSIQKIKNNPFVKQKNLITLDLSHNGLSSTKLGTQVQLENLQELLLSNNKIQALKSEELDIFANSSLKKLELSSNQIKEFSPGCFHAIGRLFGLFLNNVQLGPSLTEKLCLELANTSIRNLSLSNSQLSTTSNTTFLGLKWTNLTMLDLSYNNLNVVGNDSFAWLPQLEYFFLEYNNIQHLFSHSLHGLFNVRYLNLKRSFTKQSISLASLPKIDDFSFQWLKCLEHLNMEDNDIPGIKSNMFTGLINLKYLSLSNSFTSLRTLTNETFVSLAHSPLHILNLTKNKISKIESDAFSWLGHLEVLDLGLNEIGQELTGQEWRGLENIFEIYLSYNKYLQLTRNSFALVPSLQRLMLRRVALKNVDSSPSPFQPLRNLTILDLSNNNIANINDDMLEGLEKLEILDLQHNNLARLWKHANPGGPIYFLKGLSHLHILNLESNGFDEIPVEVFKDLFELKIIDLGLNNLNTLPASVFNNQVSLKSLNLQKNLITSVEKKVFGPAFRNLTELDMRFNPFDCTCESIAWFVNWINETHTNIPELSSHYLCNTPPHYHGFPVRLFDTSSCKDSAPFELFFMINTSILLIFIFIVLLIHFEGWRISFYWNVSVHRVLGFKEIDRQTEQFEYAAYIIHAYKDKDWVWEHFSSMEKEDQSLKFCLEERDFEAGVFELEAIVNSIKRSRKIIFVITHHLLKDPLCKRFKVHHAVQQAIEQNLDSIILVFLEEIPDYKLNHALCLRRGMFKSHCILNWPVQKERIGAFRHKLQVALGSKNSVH
Sequence of Toll-like receptor 2 (Homo sapiens) (O60603 whole entry): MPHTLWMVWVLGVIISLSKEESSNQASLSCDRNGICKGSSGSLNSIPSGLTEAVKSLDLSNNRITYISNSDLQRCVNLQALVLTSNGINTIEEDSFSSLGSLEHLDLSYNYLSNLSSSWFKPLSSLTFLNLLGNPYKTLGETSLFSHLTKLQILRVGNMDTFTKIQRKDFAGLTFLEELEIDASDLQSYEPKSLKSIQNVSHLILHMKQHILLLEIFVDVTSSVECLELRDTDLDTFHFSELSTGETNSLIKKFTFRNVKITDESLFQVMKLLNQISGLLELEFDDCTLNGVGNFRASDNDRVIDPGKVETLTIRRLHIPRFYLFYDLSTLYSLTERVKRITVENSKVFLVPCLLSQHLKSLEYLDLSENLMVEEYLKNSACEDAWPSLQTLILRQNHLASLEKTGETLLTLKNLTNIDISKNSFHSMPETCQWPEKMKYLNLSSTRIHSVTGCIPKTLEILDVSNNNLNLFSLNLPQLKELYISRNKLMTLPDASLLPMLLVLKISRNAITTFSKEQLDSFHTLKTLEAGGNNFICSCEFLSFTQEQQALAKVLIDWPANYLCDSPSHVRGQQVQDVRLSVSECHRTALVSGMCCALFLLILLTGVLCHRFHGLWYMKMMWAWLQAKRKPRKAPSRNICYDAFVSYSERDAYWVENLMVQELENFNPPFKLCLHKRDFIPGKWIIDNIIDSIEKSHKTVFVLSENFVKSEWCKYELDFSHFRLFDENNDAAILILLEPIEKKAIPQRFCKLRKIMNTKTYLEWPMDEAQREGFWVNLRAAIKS
Sequence of Toll-like receptor 5 (Homo sapiens) (O60602 whole entry): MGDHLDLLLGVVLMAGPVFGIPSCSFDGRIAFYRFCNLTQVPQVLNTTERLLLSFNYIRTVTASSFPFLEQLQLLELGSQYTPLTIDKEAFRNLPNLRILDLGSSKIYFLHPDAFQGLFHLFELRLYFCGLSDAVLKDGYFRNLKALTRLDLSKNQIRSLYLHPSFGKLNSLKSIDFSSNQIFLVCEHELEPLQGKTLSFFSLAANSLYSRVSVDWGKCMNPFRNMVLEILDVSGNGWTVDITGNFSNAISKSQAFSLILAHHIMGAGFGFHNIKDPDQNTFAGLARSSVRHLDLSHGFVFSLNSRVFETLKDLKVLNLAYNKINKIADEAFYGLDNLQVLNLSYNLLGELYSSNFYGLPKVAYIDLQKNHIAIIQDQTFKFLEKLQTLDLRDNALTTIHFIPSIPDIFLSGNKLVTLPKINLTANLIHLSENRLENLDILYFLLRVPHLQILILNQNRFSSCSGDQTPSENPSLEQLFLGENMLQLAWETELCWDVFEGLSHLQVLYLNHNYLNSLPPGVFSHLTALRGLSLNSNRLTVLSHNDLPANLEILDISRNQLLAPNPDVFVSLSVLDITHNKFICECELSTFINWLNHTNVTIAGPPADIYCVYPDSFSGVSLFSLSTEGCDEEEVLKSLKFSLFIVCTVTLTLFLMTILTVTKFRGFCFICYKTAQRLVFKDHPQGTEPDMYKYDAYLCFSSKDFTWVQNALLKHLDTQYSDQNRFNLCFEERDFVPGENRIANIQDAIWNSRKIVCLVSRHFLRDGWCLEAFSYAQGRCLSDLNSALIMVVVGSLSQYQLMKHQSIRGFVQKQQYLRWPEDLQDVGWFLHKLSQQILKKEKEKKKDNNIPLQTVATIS
Sequence of Toll-like receptor 4 (Homo sapiens) (O00206 whole entry): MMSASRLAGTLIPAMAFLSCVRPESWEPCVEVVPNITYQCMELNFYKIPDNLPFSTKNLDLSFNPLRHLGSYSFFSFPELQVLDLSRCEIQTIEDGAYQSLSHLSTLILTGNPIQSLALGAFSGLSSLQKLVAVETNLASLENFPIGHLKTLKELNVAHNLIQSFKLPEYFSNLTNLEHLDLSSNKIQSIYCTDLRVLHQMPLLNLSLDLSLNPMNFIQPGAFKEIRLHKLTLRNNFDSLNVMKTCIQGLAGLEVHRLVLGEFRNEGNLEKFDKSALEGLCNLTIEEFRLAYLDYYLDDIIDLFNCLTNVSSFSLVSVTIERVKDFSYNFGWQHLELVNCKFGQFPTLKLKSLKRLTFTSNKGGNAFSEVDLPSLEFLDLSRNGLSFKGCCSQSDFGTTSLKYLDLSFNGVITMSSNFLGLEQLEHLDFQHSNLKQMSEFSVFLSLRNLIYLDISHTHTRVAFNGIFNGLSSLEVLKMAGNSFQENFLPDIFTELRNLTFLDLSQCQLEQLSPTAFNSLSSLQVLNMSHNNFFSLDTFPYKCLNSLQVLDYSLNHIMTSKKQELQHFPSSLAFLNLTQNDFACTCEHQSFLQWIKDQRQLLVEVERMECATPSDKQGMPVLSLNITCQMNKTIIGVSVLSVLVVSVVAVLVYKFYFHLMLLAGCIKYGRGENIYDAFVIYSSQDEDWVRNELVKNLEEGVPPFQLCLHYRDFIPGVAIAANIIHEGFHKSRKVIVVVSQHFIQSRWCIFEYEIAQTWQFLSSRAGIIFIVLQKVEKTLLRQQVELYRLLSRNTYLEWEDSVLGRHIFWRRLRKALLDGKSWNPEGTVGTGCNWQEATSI

## CCCCNc1nc(N)nc(C)c1CCCn1cccn1
[1]
  Activity: inactive
Toll-like receptor 8
  EC50: 1.05 µM
[2]
  Activity: inactive
[3]
  Activity: inactive
[4]
  Activity: inactive
[5]
  Activity: inactive

## CCCCNc1nc(N)nc(C)c1CCCN1CCCC1
[1]
  Activity: inactive
Toll-like receptor 8
  EC50: 0.11 µM
[2]
  Activity: inactive
[3]
  Activity: inactive
[4]
  Activity: inactive
[5]
  Activity: inactive

## CCCCNc1nc(N)nc(C)c1C#CCN1CCOCC1
[1]
  Activity: inactive
Toll-like receptor 8
  EC50: 16.2 µM
[2]
  Activity: inactive
[3]
  Activity: inactive
[4]
  Activity: inactive
[5]
  Activity: inactive

## CCCCNc1nc(N)nc(C)c1CCCc1ccccc1
[1]
  Activity: inactive
Toll-like receptor 8
  EC50: 0.749 µM
[2]
  Activity: inactive
[3]
  Activity: inactive
[4]
  Activity: inactive
[5]
  Activity: inactive

## CCCCNc1nc(N)nc(C)c1CCCN1CCCCC1
[1]
  Activity: inactive
Toll-like receptor 8
  EC50: 0.133 µM
[2]
  Activity: inactive
[3]
  Activity: inactive
[4]
  Activity: inactive
[5]
  Activity: inactive

## CCCCNc1nc(N)nc(C)c1CCC(C)(C)O
[1]
  Activity: inactive
Toll-like receptor 8
  EC50: 3.14 µM
[2]
  Activity: inactive
[3]
  Activity: inactive
[4]
  Activity: inactive
[5]
  Activity: inactive

## CCCCNc1nc(N)nc(C)c1CCCC(C)(C)O
[1]
  Activity: inactive
Toll-like receptor 8
  EC50: 1.22 µM
[2]
  Activity: inactive
[3]
  Activity: inactive
[4]
  Activity: inactive
[5]
  Activity: inactive

## CCCCNc1nc(N)nc(C)c1CCCN1CCN(c2ccccc2)CC1
[1]
  Activity: inactive
Toll-like receptor 8
  EC50: 0.092 µM
[2]
  Activity: inactive
[3]
  Activity: inactive
[4]
  Activity: inactive
[5]
  Activity: inactive

## CCCCNc1nc(N)nc(C)c1CCCN(C)C
[1]
  Activity: inactive
Toll-like receptor 8
  EC50: 0.126 µM
[2]
  Activity: inactive
[3]
  Activity: inactive
[4]
  Activity: inactive
[5]
  Activity: inactive

## CCCCNc1nc(N)nc(C)c1CCCCN1CCOCC1
[1]
  Activity: inactive
Toll-like receptor 8
  EC50: 0.128 µM
[2]
  Activity: inactive
[3]
  Activity: inactive
[4]
  Activity: inactive
[5]
  Activity: inactive

## CCCCNc1nc(N)nc(C)c1CCCN1CCCCCC1
[1]
  Activity: inactive
Toll-like receptor 8
  EC50: 0.178 µM
[2]
  Activity: inactive
[3]
  Activity: inactive
[4]
  Activity: inactive
[5]
  Activity: inactive

## CCCCNc1nc(N)nc(C)c1CCCN1Cc2ccccc2C1
[1]
  Activity: inactive
Toll-like receptor 8
  EC50: 0.029 µM
[2]
  Activity: inactive
[3]
  Activity: inactive
[4]
  Activity: inactive
[5]
  Activity: inactive
